The conditions of series [1]: 298 K; average of HN CSD values at T(L3), K(S+1) and G(L4) ΔδHα/α', K1R-HP7 as fully-folded state; cited from earlier work.
A short description of series [2]: CD thermal denaturation. In kind it is physicochemical. The conditions noted are these: for β-Strap %-fold χF at 291K: local β-strap folding at 291 K (18 °C) from best-fitted melting curves of [θ(T)]228, phosphate buffer 15 mM, pH 6.5; for T·ΔΔSF°: entropic difference between pairs as printed: 2b/2a, 3d/3e; for χF / % fold (NMR and CD collectively): 291 K, NMR and CD data together; for ΔGF*: free energy at temperature T* of maximal stability, from thermostability curves; for % folded below 50 °C: plateau of thermal stability from 0 to ~50 °C, dynamic equilibrium of stable conformational states; for ΔCpF°: heat capacity of folding.

The nature of series [3]: Kinetic solubility in phosphate buffer. In kind it is physicochemical. The conditions noted are these: phosphate buffer (PB, 50 mM), pH 7.4.
Series [4] in a line: Loop %-folding by 1H NMR from glycine Hα/α' splitting. Conditions: 291 K; ΔδHα/α'G(L4) model with 0.33 ppm as fully-folded state (model of ref 27). In kind it is physicochemical. In a few lines:
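Peptide samples at 3–10 mM for 1H NMR, TOCSY (80 ms mixing), NOESY (200 ms mixing) and 1H–13C HSQC. Samples for 1H–15N HSQC and HMBC were at 10–20 mM, with some constructs at 10–70 mM. Chemical shift deviations are experimental δH minus calculated random-coil δH. Random-coil values were checked against random-coil reference peptides (Δ|CSD| ≤ 0.20 ppm).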

The values that follow come from paper PMC8576641 (The Journal of organic chemistry, 2021).

Marks after values point to notes of the source that are not given here. No end group written: not given here. Bounds are passed on as bounds.

For the substance Ac-NPATGK-NH2 [Loop], in series [1], the “Loop %-fold χF” value was 6 ± 7%^d.

For the substance Ac-W-NPATGK-W-NH2 [Tr-HP7], the “Loop %-fold χF” value in series [1] is on record as 49 ± 1%^d.

For Ac-WDDATKTWTG-NH2 [1b], the “β-Strap %-fold χF at 291K” value in series [2] amounted to 54 ± 7%. In series [3], the solubility was 35.3 mM.

As to Ac-WNPATGKWTG-NH2 [1a], in series [2], the “β-Strap %-fold χF at 291K” value came out at 28 ± 1%. Besides, the “Loop %-fold χF (value in parentheses)” value in series [4] amounted to 70%. In series [3], the solubility was found to be 2.9 mM.

Consider Ac-WTFNPATGKFKWTG-NH2 [1c], for which the “β-Strap %-fold χF at 291K” value in series [2] was determined as 63 ± 4%. Also, the “Loop %-fold χF (value in parentheses)” value in series [4] is on record as 151%. Moreover, the solubility in series [3] came to 22.3 mM.

Turning to Ac-WVWGPGTGKWVW-NH2 [2b], in series [2], the “T·ΔΔSF°” value was 3.25 kcal/mol and the “β-Strap %-fold χF at 291K” value was 56 ± 1%. For the same substance, in series [4], the “Loop %-fold χF (value in parentheses)” value worked out at 9%. In series [3], this substance gave a solubility of 0.8 mM.

For the substance Ac-WVWNPATGKWVW-NH2 [2a], in series [2], the “χF / % fold (NMR and CD collectively)” value was over 90%; the “ΔGF*” value was -2.50 kcal/mol; the “β-Strap %-fold χF at 291K” value was 99 ± 1%; the “% folded below 50 °C” value is over 80%. For the same substance, the “ΔGF°” value in series [2] (folding free energy at 298 K, two-state model from CD melts) is -2.36 kcal/mol. For the same substance, in series [4], the “Loop %-fold χF (value in parentheses)” value was determined as 154%. Further, in series [3], the solubility is recorded as 1.2 mM.

For the substance KTW-NPATGK-WTE [HP7], in series [1], the “Loop %-fold χF” value was 89 ± 1%^d.

RWHWNPATGKWVWE [3b]: in series [2], the “ΔGF*” value is -1.84 kcal/mol, the “β-Strap %-fold χF at 291K” value worked out at 95 ± 2% and the “% folded below 50 °C” value is reported as over 80%. Further, in series [2] (two-state model from CD melts), the “ΔCpF°” value is given as −158 ± 3 cal·mol^−1·deg^−1. In addition, in series [4], the “Loop %-fold χF (value in parentheses)” value amounted to 167%. Also, the solubility in series [3] is reported as 56.3 mM.

As to RWNPATGKWE [3c], in series [2] (two-state model from CD melts), the “ΔCpF°” value is listed as −106 cal·mol^−1·deg^−1. Further, the “β-Strap %-fold χF at 291K” value in series [2] is 84 ± 11%. Moreover, in series [4], the “Loop %-fold χF (value in parentheses)” value came out at 139%. This substance showed a solubility in series [3] of 39.5 mM.

Consider RWVWGGGGKKGGGGWVWE [3d], for which, in series [2], the “T·ΔΔSF°” value was -3.53 kcal/mol and the “β-Strap %-fold χF at 291K” value came to 88 ± 1%. The solubility in series [3] turned out to be 5.8 mM.

As for RWVWNPATGKWVWE [3a], in series [2], the “χF / % fold (NMR and CD collectively)” value was 89–93%; the “β-Strap %-fold χF at 291K” value was 89 ± 14%; the “% folded below 50 °C” value is listed as over 80%. Besides, in series [2] (two-state model from CD melts), the “ΔCpF°” value is reported as −53 cal·mol^−1·deg^−1. Moreover, the “Loop %-fold χF (value in parentheses)” value in series [4] stood at 154%. The solubility in series [3] is on record as 27.1 mM.

On to RWVWRDYRFDMGFDWVWE [3e], for which, in series [2], the “β-Strap %-fold χF at 291K” value was found to be 55 ± 1%. In series [3], this substance showed a solubility of 0.6 mM.

With RWVWRDYRGDMGFDWVWE [3f], in series [2], the “ΔGF*” value is -3.18 kcal/mol and the “β-Strap %-fold χF at 291K” value amounted to 82 ± 1%. Also, the solubility in series [3] is given as 8.2 mM.

The term solubility denotes how much of the substance goes into solution per volume.
